This is a sample that favours compounds with a hit; in the whole collection about 9.5% have one here.
Jurkat tox 60K: reduces viability or proliferation of Jurkat cells; actives 1.2% (n = 56,000); inhibition, % at 4 µM; Jurkat E6.1 viability, ATP luminescence, 48 h; AID 463;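 active means inhibition above the mean inhibition of all tested compounds plus 3 SD, cut at about 28% in these data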
M1 antagonist: M1 muscarinic receptor (rat) antagonism. P08482. CHO-M1 cells, Fluo-4 calcium, ACh EC80 antagonist mode; stronger effect = lower value. B-score at 10 µM. actives 3.4% (n = 64,000);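 active means calcium fluorescence response, raw or row-and-column corrected B-score, differing from the plate sample mean either way at a set confidence level, mostly lower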
Target sequence (P08482 whole entry, looked up): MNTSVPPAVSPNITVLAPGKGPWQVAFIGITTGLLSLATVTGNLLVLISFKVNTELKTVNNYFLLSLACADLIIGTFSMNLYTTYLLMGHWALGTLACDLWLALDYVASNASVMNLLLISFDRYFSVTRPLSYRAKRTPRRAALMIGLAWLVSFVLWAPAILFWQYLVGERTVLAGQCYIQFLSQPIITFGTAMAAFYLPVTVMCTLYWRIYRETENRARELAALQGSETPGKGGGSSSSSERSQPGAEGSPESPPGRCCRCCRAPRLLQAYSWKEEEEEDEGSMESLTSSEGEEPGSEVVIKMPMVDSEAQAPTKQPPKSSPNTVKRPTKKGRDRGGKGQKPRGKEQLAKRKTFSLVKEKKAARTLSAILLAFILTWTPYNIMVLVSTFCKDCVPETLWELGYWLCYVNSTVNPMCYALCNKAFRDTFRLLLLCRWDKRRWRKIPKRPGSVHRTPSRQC
HEK293 NFkB inh: inhibitors of the PMA/ionomycin-induced NF-kB reporter in HEK293 cells | HEK-293 NF-kB luciferase reporter, luminescence | actives 0.21% (n = 62,000) | inhibition, % at 3 µM;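 active means inhibition above the mean of all tested compounds plus 3 SD, cut at about 40% in these data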
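Material: HEK-293 cells with stable firefly luciferase reporter driven by four HIV NF-kB elements / Also added: PMA plus ionomycin mix as NF-kB-activating stimulus / Compound dosing: 3 µM once, 0.30% DMSO / Times: 1 h pretreatment, 16 h stimulation, 37 °C / Signal: luminescence / Evaluation: per-plate % inhibition versus controls / Benchmarks: DMSO and 10 µM reference inhibitor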
mHtt clearance: mutant huntingtin protein clearance | HeLa Exon1htt(103Q)mCFP, aggregate imaging; zero = plate's median compound well | inhibition, % at 1.5 µM | actives 0.42% (n = 47,000);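 active means inhibition of aggregate fluorescence above about 70%, also judged a hit by eye on the cell image, limit read from the data, passing the limit was not always enough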;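 further: cells exposed to compound for three days before fixation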
M1 agonist: agonists of M1 muscarinic receptor. actives 3% (n = 64,000). B-score at 10 µM. CHO-M1 cells, Fluo-4 calcium fluorescence, agonist mode; stronger effect = higher value;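 active means fluorescence rise, raw or as B-score row- and column-corrected plate score, outside the 99.7% band of its plate's samples, either direction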
D1 mod: allosteric modulators of human D1 dopamine receptor | HEK293 D1, CRE-luciferase, dopamine EC30 potentiation; actives deviate in either direction | P21728 | actives 5.9% (n = 58,000) | AID 641 | B-score at 10 µM;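 active means luminescence count or its row- and column-corrected plate score outside the 99.7% band of the plate's sample wells, on either side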
M1 antag confirm: M1 muscarinic receptor (rat) antagonism, confirmed; shares compounds with M1 antagonist; CHO-M1 cells, Fluo-4 calcium, ACh EC80 antagonism; stronger effect = lower value; calcium response (max-min fluorescence) at 10 µM; actives 43% (n = 1,700);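 active means calcium response below the same-plate mean of wells given acetylcholine alone at its 80%-effect dose, minus 3 SD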
mGluR4 antag: mGluR4 (human) activity, M1 antagonist secondary assay. fluorescence response (max-min) at 10 µM. CHO-mGluR4 calcium flux, Fluo-4 fluorescence, glutamate EC80; stronger effect = lower value. shares compounds with M1 antagonist. actives 0.9% (n = 1,700);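 active means fluorescence response below the plate's average for near-maximal glutamate wells, less 3 SD of those wells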;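 further: raw unnormalized fluorescence span taken in the window right after glutamate addition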
Of the large screens only hits and unclear results are named; the others gave an inactive call (follow-up assays come after a bar, where shown).

COc1ccc(-c2nnc3ccc(SCC(N)=O)nn23)cc1OC	none
COc1ccc(C(=O)N(Cc2nc(-c3ccc(C)cc3)no2)C2CCCCC2)cc1OC	none (no result: M1 antagonist, M1 agonist)
C=CCn1c(SCC(=O)N2CCCC2)nc2scc(-c3cccs3)c2c1=O	none (no result: Jurkat tox 60K, M1 antagonist, HEK293 NFkB inh, M1 agonist, D1 mod)
O=C1OC(N2CCN(C(=O)c3ccco3)CC2)c2ccccc21 (stereo unspecified)	M1 antagonist -3.8 (no result: mHtt clearance) | M1 antag confirm inactive | mGluR4 antag inactive
CC(=O)Nc1ccc(S(=O)(=O)n2nc(C)cc2C)cc1	none (no result: mHtt clearance)
CCOC(=O)c1cc(C#N)c(SCc2ccc(C#N)cc2)nc1C	none
CC(=O)c1ccc(OCC(O)CN2C(C)CCCC2C)cc1 (stereo unspecified)	M1 antagonist -1.98 | M1 antag confirm inactive | mGluR4 antag inactive
O=c1c2c3nc4ccccc4nc3n(CC3CCCO3)c2ncn1CCc1ccccc1 (stereo unspecified)	none (no result: mHtt clearance)
COc1cc(S(=O)(=O)N2CCC(N3CCCCC3)CC2)ccc1-n1cnnn1	none (no result: mHtt clearance)
NC(=O)COc1ccc(=O)n(-c2ccccc2)n1	M1 antagonist -2.36 (no result: D1 mod) | M1 antag confirm inactive | mGluR4 antag inactive
CC(C)(C)C1CCC(OCC(O)CN2CCN(c3ccccc3)CC2)CC1 (stereo unspecified)	none (no result: Jurkat tox 60K, M1 antagonist, HEK293 NFkB inh, M1 agonist, D1 mod)
COc1ccc(Cc2nc(-c3ccccc3)no2)cc1	M1 antagonist -2.11 | M1 antag confirm inactive | mGluR4 antag inactive
COc1cc2c(cc1OC)CN(C(=O)c1ccc(OC)c(S(=O)(=O)N3CCOCC3)c1)CC2	M1 antagonist -0.84 | M1 antag confirm inactive | mGluR4 antag inactive
COCCNC(=O)C(c1cccs1)N(C(=O)Cn1nnc2ccccc21)c1cccc(C)c1 (stereo unspecified)	M1 antagonist -18.3 | M1 antag confirm inactive | mGluR4 antag inactive
COc1ccc(C(C)C)cc1S(=O)(=O)n1cnc(C)c1	none (no result: Jurkat tox 60K, M1 antagonist, HEK293 NFkB inh, M1 agonist, D1 mod)
CCCCOc1ccc(NC2=NC3(CCCC3)N=C(N)N2)cc1	M1 antagonist -2.99 (no result: mHtt clearance) | M1 antag confirm 477 | mGluR4 antag inactive
COc1cccc(NC(=O)c2oc3ccccc3c2NC(C)=O)c1	none (no result: mHtt clearance)
COc1cccc(-c2nn(-c3ccccc3)cc2C(=O)NCC(=O)O)c1	none (no result: mHtt clearance)
CCCCNS(=O)(=O)c1ccc2nc(SCC(=O)Nc3sccc3C#N)[nH]c2c1	M1 antagonist -3.1 | M1 antag confirm inactive | mGluR4 antag inactive
CCOC(=O)c1cc2sccc2n1CC(=O)Nc1ccc2c(c1)OCCO2	M1 antagonist -0.93 (no result: mHtt clearance) | M1 antag confirm inactive | mGluR4 antag inactive
COCc1[nH]nc2c1C(c1ccsc1)C(C#N)=C(N)O2 (stereo unspecified)	M1 antagonist -2.7 (no result: mHtt clearance) | M1 antag confirm inactive | mGluR4 antag inactive
COC(=O)c1ccccc1NC(=O)NCC1CCCO1 (stereo unspecified)	M1 antagonist -1.9 (no result: mHtt clearance) | M1 antag confirm inactive | mGluR4 antag inactive
CC(C)Sc1oc(-c2ccco2)nc1S(=O)(=O)c1ccc(F)cc1	none (no result: Jurkat tox 60K, mHtt clearance)
CCN(CC)S(=O)(=O)c1ccc(C(=O)OC2CCCCC2CN(C)C)cc1 (stereo unspecified)	M1 antagonist -4.6 (no result: mHtt clearance, D1 mod) | M1 antag confirm inactive | mGluR4 antag inactive
CCOC(=O)C(C)n1ncn2cccc2c1=O (stereo unspecified)	none (no result: M1 antagonist, mHtt clearance, M1 agonist, D1 mod)
CCCN(CCC)C(=O)CSc1nc2ccccc2c(=O)n1C1CCCC1	none (no result: mHtt clearance)
CCCCCn1c(=NC(=O)c2ccco2)c(C(=O)OCC)cc2c(=O)n3ccccc3nc21	none
O=C(Nc1cccc2c1CCCC2)C1CCCN(S(=O)(=O)c2cccc3nonc23)C1 (stereo unspecified)	none (no result: Jurkat tox 60K, mHtt clearance)
COc1ccccc1CNc1ccc(N2CCCCC2)cc1	M1 antagonist -4.38 | M1 antag confirm 318 | mGluR4 antag inactive
COC(=O)c1[nH]c2ccc(C)cc2c1NC(=O)CCN1CCN(C2CCCCC2)CC1	M1 antagonist -12 (no result: mHtt clearance) | M1 antag confirm 99 | mGluR4 antag inactive
CN(C(=O)c1cccc(C#N)c1)c1nnc(C2CCCO2)s1 (stereo unspecified)	M1 antagonist -4.5 (no result: D1 mod) | M1 antag confirm inactive | mGluR4 antag inactive
Cc1nn(-c2ccccc2)c(N2CCCCC2)c1/C=N/O	none (no result: Jurkat tox 60K, HEK293 NFkB inh, mHtt clearance)
OCc1cn(-c2ccccc2)nc1-c1ccc2c(c1)OCCO2	none (no result: mHtt clearance)
CCN1CCCC1CNCc1ccc(Cl)cc1Cl (stereo unspecified)	M1 antagonist -3.1 (no result: mHtt clearance) | M1 antag confirm 529 | mGluR4 antag inactive
CC1C(C#N)=C(N)OC2=C1C(=O)CCC2 (stereo unspecified)	none (no result: mHtt clearance, D1 mod)
COC(=O)CNC(=O)Cc1c(F)cccc1Cl	none
Cc1cc(=O)[nH]c(=S)n1-c1ccccc1	M1 antagonist -1.2 (no result: mHtt clearance) | M1 antag confirm inactive | mGluR4 antag inactive
O=P(O)(c1ccc(Cl)cc1)c1ccc(Cl)cc1	none
Cc1noc(C)c1C(=O)N1CCN(C(=O)c2sc3cc(Cl)ccc3c2Cl)CC1	M1 antagonist -4 (no result: mHtt clearance) | M1 antag confirm inactive | mGluR4 antag inactive
CC(C)CC(=O)N1CCN(S(C)(=O)=O)CC1	M1 antagonist -3.6 | M1 antag confirm inactive | mGluR4 antag inactive
CCOc1ccc(Nc2oc(-c3cccc(Cl)c3)nc2C#N)cc1	none (no result: Jurkat tox 60K, M1 antagonist, HEK293 NFkB inh, M1 agonist, D1 mod)
Cc1ccc(CNc2ncc(-c3ccc4c(c3)OCO4)n2C)cc1	M1 antagonist -2.9 (no result: mHtt clearance) | M1 antag confirm 447 | mGluR4 antag inactive
CCOC(=O)c1oc2ccccc2c1NC(=O)Cc1cccs1	none (no result: mHtt clearance)
O=C1c2cccnc2C(=O)N1Cc1ccco1	none (no result: mHtt clearance)
CCCCS/C(=C(/C#N)C(N)=O)c1cc2c([nH]1)CCCC2	M1 antagonist -6 (no result: mHtt clearance) | M1 antag confirm 140 | mGluR4 antag inactive
CCOc1ccc2nc(NC(=O)CS(=O)(=O)c3ccc(C)cc3)sc2c1	none (no result: Jurkat tox 60K, M1 antagonist, HEK293 NFkB inh, M1 agonist, D1 mod)
CC(C)CCn1c(SCCc2ccccc2)nc2c1c(=O)[nH]c(=O)n2C	none (no result: mHtt clearance)
OC(COc1ccc(OCc2ccccc2)cc1)CN1CCCCC1 (stereo unspecified)	M1 antagonist -6.6 (no result: mHtt clearance) | M1 antag confirm 358 | mGluR4 antag inactive
CN1CCN(C2=Nc3ccccc3Oc3ccc(Cl)cc32)CC1	M1 antagonist -12.8 (no result: Jurkat tox 60K, HEK293 NFkB inh, mHtt clearance) | M1 antag confirm 14.9 | mGluR4 antag inactive
